The text below walks through data of ChEMBL document CHEMBL2424560, “Structure- and reactivity-based development of covalent inhibitors of the activating and gatekeeper mutant forms of the epidermal growth factor receptor (EGFR)” (J Med Chem, 2013).

As a reminder, the IC50 is the midpoint of a concentration-inhibition curve. By logD is commonly meant the decadic logarithm of the distribution of all forms, ionised or not, between an organic phase and buffer at a given pH. A high value points to higher lipophilicity. What is called half-life is how long it takes for the measured level to halve. Broadly, the inhibition is the percentage by which the read-out fell short of the control.

The source made the active and inactive calls. No cut-off for these calls is given here.

Data set [1] addresses Epidermal growth factor receptor (Homo sapiens, UniProt P00533, EX19DEL). The format is cell-based, PC-9.
Data set [2] can be described thus: (§1) Inhibition of human recombinant N-terminal GST-tagged EGFR L858R/[…] double mutant after 50 mins by HTRF assay. A general note: TR-FRET usually uses a lanthanide donor and a delayed reading to cut background.
Data set [3] addresses T1, Epidermal growth factor receptor (Homo sapiens, UniProt P00533). Type of data set: cell-based, LoVo.
Data set [4] addresses Epidermal growth factor receptor (Homo sapiens, UniProt P00533, L858R/T790M). The format is cell-based, NCI-H1975.
A short description of data set [5]: Aqueous solubility of the compound. Type of data set: physicochemical. The conditions noted are these: buffer.
Data set [6] in a line: Lipophilicity, log D of the compound at pH 7.4. Type of data set: physicochemical. The conditions noted are these: buffer.
Data set [7] in a line: Half life in phosphate buffer at pH 7.4 at 50 uM by LC-MS analysis in presence of glutathione. Type of data set: physicochemical. As to conditions: phosphate buffer with glutathione.
Data set [8] is filed under the species Homo sapiens. The data set is described as §1.
For data set [9], the species on record is Homo sapiens. Kind of data set: Selectivity ratio of IC50 for wild type human EGFR to IC50 for human recombinant N-terminal GST-tagged EGFR L858R/[…] double mutant.
Data set [10] has as its system NCI-H1975. As to the kind of experiment: Selectivity ratio of IC50 for EGFR L858R/[…] double mutant phosphorylation in human NCI-H1975 cells to IC50 for human recombinant N-terminal GST-tagged EGFR L858R/[…] double mutant. Type of data set: cell-based.
In data set [11] the target is T1, Epidermal growth factor receptor. Kind of data set: Inhibition of wild type human EGFR after 50 mins by HTRF assay.
Data set [12] addresses Insulin-like growth factor 1 receptor (Homo sapiens) (UniProt P08069). Kind of data set: Inhibition of IGF1R (unknown origin) at 1 uM relative to control. The method, boiled down: (§2)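 Broad panel of >70 kinases run as biochemical assays at University of Dundee, compound tested at 1 μM; percent inhibition relative to control.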
In data set [13] the target is Maternal embryonic leucine zipper kinase (Homo sapiens) (UniProt Q14680). As to the kind of experiment: Inhibition of MELK (unknown origin) at 1 uM relative to control. The method, boiled down: as §2
Maternal embryonic leucine zipper kinase (Homo sapiens), sequence (Q14680 whole entry, looked up): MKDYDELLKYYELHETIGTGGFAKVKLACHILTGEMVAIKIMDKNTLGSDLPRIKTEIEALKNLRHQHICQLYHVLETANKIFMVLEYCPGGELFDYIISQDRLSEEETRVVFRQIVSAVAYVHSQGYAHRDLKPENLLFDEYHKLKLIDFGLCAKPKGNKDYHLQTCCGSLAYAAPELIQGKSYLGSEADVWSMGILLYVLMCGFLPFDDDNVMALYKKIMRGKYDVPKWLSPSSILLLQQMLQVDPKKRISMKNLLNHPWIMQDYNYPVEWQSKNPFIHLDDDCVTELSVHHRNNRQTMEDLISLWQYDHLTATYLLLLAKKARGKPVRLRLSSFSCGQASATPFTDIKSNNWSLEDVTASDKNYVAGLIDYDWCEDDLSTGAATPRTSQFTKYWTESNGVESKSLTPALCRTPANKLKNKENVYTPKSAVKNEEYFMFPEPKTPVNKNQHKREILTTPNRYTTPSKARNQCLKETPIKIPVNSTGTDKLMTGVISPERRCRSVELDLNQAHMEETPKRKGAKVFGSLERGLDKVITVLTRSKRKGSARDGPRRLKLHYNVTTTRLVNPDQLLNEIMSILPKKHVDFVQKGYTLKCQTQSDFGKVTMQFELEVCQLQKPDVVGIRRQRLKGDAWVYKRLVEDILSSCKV
In a further data set the test system is PC-9. Kind of data set: Antitumor activity against human PC9 cells harboring EGFR exon 19 deletion activating mutant xenografted in SCID mouse assessed as tumor growth inhibition at 60 mg/kg/day, po after 7 days relative to vehicle-treated control. As to conditions: read-out: TGI. Type of data set: functional. Background: A xenograft is tissue or cells of one species grown in another, often human tumour cells in immunodeficient mice.

Data set [14] has as its target Vascular endothelial growth factor receptor 1 (Homo sapiens) (UniProt P17948). As to the kind of experiment: Inhibition of FLT1 (unknown origin) at 1 uM relative to control. The essentials:
as §2

The test system of data set [15] is NCI-H1975. Kind of data set: Antitumor activity against human NCI-H1975 cells harboring EGFR L858R/[…] double mutant xenografted in SCID mouse assessed as tumor growth inhibition at 60 mg/kg/day, po after 7 days relative to vehicle-treated control. Type of data set: functional. The conditions noted are these: read-out: TGI.
Data set [16] has as its target Serine/threonine-protein kinase Chk2 (Homo sapiens) (UniProt O96017). Kind of data set: Inhibition of CHK2 (unknown origin) at 1 uM relative to control. The essentials: as §2
The target in data set [17] is Calcium/calmodulin-dependent protein kinase kinase 2 (Homo sapiens) (UniProt Q96RR4). Kind of data set: Inhibition of CAMKKbeta (unknown origin) at 1 uM relative to control. The method, boiled down:
as §2

Data set [18] has as its target Tyrosine-protein kinase BTK (Homo sapiens) (UniProt Q06187). Kind of data set: Inhibition of BTK (unknown origin) at 1 uM relative to control. The essentials:
as §2

For data set [19], the target named is Myosin light chain kinase, smooth muscle (Homo sapiens) (UniProt Q15746). Kind of data set: Inhibition of smMLCK (unknown origin) at 1 uM relative to control. The essentials: as §2
A further data set has as its system A-431. Kind of data set: Antitumor activity against wild type human A431 cells xenografted in SCID mouse assessed as tumor growth inhibition at 60 mg/kg/day, po after 7 days relative to vehicle-treated control. Type of data set: functional. The conditions noted are these: read-out: TGI.
The target in data set [20] is T2, Lymphokine-activated killer T-cell-originated protein kinase (Homo sapiens) (UniProt Q96KB5).
T2 sequence (whole entry): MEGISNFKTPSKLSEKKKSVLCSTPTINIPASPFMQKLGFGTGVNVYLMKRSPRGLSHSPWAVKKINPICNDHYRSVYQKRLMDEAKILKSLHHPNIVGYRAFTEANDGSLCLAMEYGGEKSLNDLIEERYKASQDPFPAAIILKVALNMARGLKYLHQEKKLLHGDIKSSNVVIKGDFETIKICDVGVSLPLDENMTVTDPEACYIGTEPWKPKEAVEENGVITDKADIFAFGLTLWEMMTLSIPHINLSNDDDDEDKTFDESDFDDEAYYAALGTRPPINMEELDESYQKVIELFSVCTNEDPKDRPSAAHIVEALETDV
As to the kind of experiment: Inhibition of PBK (unknown origin) at 1 uM relative to control. The essentials:
as §2

In data set [21] the target is Mitogen-activated protein kinase kinase kinase 11 (Homo sapiens) (UniProt Q16584). As to the kind of experiment: Inhibition of MAP3K11 (unknown origin) at 1 uM relative to control. The method, boiled down: as §2
Data set [22] deals with Insulin receptor (Homo sapiens) (UniProt P06213). Kind of data set: Inhibition of insulin receptor (unknown origin) at 1 uM relative to control. The essentials:
as §2

Epidermal growth factor receptor (Homo sapiens, UniProt P00533, EX19DEL), sequence (P00533 whole entry, looked up, stated change not applied): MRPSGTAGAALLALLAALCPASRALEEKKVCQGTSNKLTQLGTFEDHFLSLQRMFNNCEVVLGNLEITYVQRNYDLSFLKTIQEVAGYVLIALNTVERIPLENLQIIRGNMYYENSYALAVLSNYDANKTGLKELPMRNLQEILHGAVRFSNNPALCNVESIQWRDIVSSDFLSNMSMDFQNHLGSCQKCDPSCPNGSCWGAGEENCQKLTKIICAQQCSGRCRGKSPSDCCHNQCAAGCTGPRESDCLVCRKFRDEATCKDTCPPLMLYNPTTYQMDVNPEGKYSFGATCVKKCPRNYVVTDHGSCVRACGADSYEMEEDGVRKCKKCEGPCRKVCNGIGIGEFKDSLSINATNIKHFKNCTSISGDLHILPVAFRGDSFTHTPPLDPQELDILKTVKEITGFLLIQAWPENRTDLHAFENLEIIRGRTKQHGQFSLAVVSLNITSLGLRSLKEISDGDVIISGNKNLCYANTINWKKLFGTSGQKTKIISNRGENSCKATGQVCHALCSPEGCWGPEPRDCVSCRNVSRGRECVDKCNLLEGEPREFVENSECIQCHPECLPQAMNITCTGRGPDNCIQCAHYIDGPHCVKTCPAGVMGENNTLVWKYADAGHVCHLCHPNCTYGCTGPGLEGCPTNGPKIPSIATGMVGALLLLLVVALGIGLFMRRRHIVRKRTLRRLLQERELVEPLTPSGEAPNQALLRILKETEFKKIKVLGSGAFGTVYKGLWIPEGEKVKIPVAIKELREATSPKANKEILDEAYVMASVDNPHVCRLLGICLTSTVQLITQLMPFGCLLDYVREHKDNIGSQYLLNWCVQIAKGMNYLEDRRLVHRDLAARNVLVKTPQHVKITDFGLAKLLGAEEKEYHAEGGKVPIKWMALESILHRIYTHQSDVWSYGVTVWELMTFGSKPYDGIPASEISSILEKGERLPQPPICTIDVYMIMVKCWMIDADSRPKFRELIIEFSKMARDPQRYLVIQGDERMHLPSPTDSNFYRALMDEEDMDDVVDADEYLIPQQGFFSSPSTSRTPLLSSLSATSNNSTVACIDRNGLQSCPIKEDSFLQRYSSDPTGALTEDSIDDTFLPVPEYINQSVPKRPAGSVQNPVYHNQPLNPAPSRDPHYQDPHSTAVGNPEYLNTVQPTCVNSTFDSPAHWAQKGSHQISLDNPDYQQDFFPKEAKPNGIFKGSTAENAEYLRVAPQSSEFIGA
T1 sequence (P00533 whole entry): as the sequence (P00533 whole entry, looked up, stated change not applied) above
Epidermal growth factor receptor (Homo sapiens, UniProt P00533, L858R/T790M), sequence (P00533 25-1210 T790M/L858R limits assumed): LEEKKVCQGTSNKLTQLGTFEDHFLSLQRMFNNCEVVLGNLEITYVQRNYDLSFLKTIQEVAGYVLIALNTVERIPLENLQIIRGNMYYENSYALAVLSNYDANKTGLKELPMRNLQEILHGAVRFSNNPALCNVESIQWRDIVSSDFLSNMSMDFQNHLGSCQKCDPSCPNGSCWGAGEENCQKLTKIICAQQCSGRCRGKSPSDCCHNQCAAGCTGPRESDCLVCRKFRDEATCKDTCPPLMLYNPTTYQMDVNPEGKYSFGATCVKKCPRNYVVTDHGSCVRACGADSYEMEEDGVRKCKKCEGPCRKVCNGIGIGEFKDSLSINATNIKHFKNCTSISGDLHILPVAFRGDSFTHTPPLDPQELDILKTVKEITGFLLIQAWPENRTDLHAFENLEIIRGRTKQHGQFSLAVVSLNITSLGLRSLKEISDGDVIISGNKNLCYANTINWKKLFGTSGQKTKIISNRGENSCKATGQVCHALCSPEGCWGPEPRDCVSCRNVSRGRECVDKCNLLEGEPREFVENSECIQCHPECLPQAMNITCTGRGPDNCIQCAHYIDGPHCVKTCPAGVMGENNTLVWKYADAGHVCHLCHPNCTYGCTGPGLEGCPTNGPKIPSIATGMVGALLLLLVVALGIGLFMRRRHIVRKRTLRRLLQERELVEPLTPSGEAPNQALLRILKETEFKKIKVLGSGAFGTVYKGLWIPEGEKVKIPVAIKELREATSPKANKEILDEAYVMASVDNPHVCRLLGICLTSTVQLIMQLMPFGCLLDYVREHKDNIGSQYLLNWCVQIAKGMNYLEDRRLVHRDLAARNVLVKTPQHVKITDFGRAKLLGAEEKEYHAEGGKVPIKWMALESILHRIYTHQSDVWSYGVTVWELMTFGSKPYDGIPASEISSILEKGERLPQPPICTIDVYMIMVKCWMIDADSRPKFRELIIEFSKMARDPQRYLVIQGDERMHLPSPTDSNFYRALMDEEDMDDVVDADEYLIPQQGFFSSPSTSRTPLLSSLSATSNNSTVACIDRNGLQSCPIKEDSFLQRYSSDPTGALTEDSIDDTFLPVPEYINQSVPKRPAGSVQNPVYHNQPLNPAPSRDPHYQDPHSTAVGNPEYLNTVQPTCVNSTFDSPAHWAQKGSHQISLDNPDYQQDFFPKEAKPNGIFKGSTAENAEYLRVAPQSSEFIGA
Serine/threonine-protein kinase Chk2 (Homo sapiens), sequence (O96017 whole entry): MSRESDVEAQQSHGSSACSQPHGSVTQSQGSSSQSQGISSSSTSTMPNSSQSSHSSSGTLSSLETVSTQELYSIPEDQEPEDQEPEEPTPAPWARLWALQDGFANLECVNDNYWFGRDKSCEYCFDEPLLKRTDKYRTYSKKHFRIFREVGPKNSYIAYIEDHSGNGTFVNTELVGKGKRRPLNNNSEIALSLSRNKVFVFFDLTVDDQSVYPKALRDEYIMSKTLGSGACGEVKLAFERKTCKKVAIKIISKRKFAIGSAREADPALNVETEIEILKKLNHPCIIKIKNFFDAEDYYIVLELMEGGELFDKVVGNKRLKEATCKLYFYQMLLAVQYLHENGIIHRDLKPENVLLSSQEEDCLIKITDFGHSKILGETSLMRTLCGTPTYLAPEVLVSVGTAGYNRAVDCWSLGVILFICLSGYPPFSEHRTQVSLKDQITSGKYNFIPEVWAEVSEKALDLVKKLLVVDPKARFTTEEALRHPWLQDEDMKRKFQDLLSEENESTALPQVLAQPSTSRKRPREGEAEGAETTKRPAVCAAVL

For `C=CC(=O)N1CCc2cc(OC)c(Nc3ncc(Cl)c(-c4c[nH]c5ccccc45)n3)cc21`, the IC50 in data set [1] is 2800 nM; in [2], 52 nM; in data set [3], more than 30 µM; in [4] it was 2100 nM.

On to `C=CC(=O)Nc1ccccc1`, for which, in data set [5], the solubility entry is reported as “soluble”.

Regarding `COc1ccc(NC(=O)CC#N)cc1Nc1ncc(Cl)c(-c2c[nH]c3ccccc23)n1`, the 50% inhibitory concentration (IC50) in data set [1] was 1800 nM; in data set [2] it was 65 nM; in [3], more than 30 µM; in data set [4] it was 2800 nM.

In the case of `C=CC(=O)Nc1cc(Nc2nccc(-c3c[nH]c4ccccc34)n2)c(OC)cc1N1CCN(C)CC1`, in data set [6], the logD turned out to be 3.4. The IC50 in data set [1] turned out to be 17 nM; in data set [3], 1.3 µM; in data set [4], 68 nM.

In the case of `C=CC(=O)Nc1ccc(Nc2ncc(Cl)c(-c3c[nH]c4ccccc34)n2)cc1`, the IC50 in data set [1] is 19000 nM; in data set [2], 320 nM; in data set [3], more than 30 µM; in data set [4] it was 12900 nM.

As to `COc1ccc(NC(=O)/C=C/CN(C)C)cc1Nc1ncc(Cl)c(-c2c[nH]c3ccccc23)n1`, the IC50 is 85 nM in data set [1], 1.55 µM in [3] and 53 nM in data set [4].

Take `COc1ccc(NC(=O)/C=C/CN(C)C)cc1Nc1ncc([S+](C)[O-])c(-c2cnn3ccccc23)n1` (centres undefined): the pH-dependent lipophilicity (logD) in data set [6] amounted to 1.3. For the same compound, the IC50 in data set [1] is 1300 nM; in data set [3], more than 30 µM; in data set [4], 15200 nM.

For `COc1ccc(NC(=O)CCCN(C)C)cc1Nc1ncc(Cl)c(-c2cnn3ccccc23)n1`, the half-maximal inhibitory concentration (IC50) was 18 nM in data set [2] and 2300 nM in [4].

In the case of `COc1ccc(NC(=O)/C=C/CN(C)C)cc1Nc1ncc(C)c(-c2cnn3ccccc23)n1`, the results for the IC50 in data set [1], in [3] and in data set [4] were 250 nM, 24 µM and 290 nM, respectively.

For the compound `C=CC(=O)Nc1cc(Nc2nccc(-c3cnn4ccccc34)n2)c(OC)cc1N1CCN(C)CC1`, the half-maximal inhibitory concentration (IC50) in data set [1] stood at 140 nM; in data set [3], 19 µM.

Take `C=CC(=O)Nc1cccc(Nc2ncc(Cl)c(-c3c[nH]c4ccccc34)n2)c1`: the logD in data set [6] was more than 4.3. Besides, the IC50 in data set [1] turned out to be 270 nM; in data set [2], 53 nM; in [3], 3.5 µM; in [4], 81 nM.

For `CN(C)C/C=C/C(=O)Nc1cc2c(Nc3ccc(F)c(Cl)c3)ncnc2cc1O[C@H]1CCOC1` [AFATINIB], the half-life at 50 µM in [7] came out at 25 min.

On to `C=CC(=O)Nc1cc2c(Nc3ccc(F)c(Cl)c3)ncnc2cc1OCCCN1CCOCC1`, for which the inhibition entry in the data set filed under Homo sapiens [8] is “Active”.

As for `COc1cc2ncnc(Nc3ccc(F)c(Cl)c3)c2cc1NC(=O)/C=C/CN1CCCCC1`, the inhibition entry in the data set filed under Homo sapiens [8] is “Active”.

In data set [6], `COc1ccc(NC(=O)/C=C/CN(C)C)cc1Nc1ncc(F)c(-c2cnn3ccccc23)n1` showed a pH-dependent lipophilicity (logD) of 3.3. The IC50 in [1] turned out to be 380 nM; in [3], 19 µM; in data set [4], 220 nM.

In data set [6], `C=CC(=O)Nc1ccc(OC)c(Nc2ncc(Cl)c(-c3c[nH]c4ccccc34)n2)c1` returned a log distribution coefficient (logD) of more than 4.3. Moreover, the half-maximal inhibitory concentration (IC50) in data set [1] stood at 29 nM; in [2] it was 6.3 nM; in data set [3], 0.55 µM; in [4] it was 22 nM.

In [1], `C=CC(=O)Nc1cc(Nc2ncc(Cl)c(-c3c[nH]c4ccccc34)n2)c(OC)cc1N1CCN(C)CC1` had a 50% inhibitory concentration (IC50) of 23 nM.

Regarding `COc1ccc(NC(=O)/C=C/CN(C)C)cc1Nc1nccc(-c2cnn3ccccc23)n1`, the figures for the IC50 in data set [1], in data set [3] and in data set [4] were 390 nM, 20 µM and 250 nM, respectively.

With `COc1cc(N2CCN(C(C)=O)CC2)ccc1Nc1ncc(Cl)c(-c2c[nH]c3ccccc23)n1`, the Ratio IC50 in the data set filed under Homo sapiens [9] is 88; with NCI-H1975 [10], 90. In addition, the concentration for half-maximal inhibition (IC50) in data set [2] is 9 nM; in data set [4], 770 nM; in data set [11], 790 nM.

Take `C=CC(=O)Nc1ccc(OC)c(Nc2ncc(Cl)c(-c3cnn4ccccc34)n2)c1`: the logD in data set [6] was more than 4.3. Moreover, the IC50 in data set [1] worked out at 150 nM; in [3], 12.8 µM; in [4], 33 nM.

Turning to `COc1ccc(NC(=O)/C=C/CN(C)C)cc1Nc1ncc(Cl)c(-c2cnn3ccccc23)n1`, the inhibition in data set [12], in data set [13], in data set [14], in [16], in [17] and in [18] was more than 75% in each case. Moreover, the inhibition in data set [19], in [20], in data set [21] and in data set [22] was more than 75% throughout. The values for the inhibition in vivo at 60 mg/kg/day with PC-9, in the data set on NCI-H1975 [15] and in the data set on A-431 were 134%, 105% and 46%, respectively.
